From ChEMBL document CHEMBL5620363, “HIV-1 protease inhibitors with a P1 phosphonate modification maintain potency against drug-resistant variants by increased interactions with flap residues” (Eur J Med Chem, 2023)

Columns and labels:
[1] = system: Human immunodeficiency virus 1; assay: (§1) Antiviral activity against DRV-resistant HIV-1 infected in human TZM-bl cells using virus particles harvested from 24 hrs drug-treated human CEM cells infected with virus assessed as reduction in viral infection measured after 48 hrs in TZM-bl cells by Firefly luciferase based assay; assay type: functional, organism-based; details: Human immunodeficiency virus 1, TZM-bl
Outline: (§2)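 Virus stocks grown by infecting 3 × 10^6 CEM cells with virus at 37 °C for 2–3 h, then RPMI with medium changes every 48 h until CPE. Infected CEM cells plated onto five-fold serial inhibitor dilutions in RPMI (top 100 μM).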

[2] = system: Human immunodeficiency virus 1; assay: Antiviral activity against wild-type HIV-1 NL4-3 infected in human TZM-bl cells using virus particles harvested from 24 hrs drug-treated human CEM cells infected with virus assessed as reduction in viral infection measured after 48 hrs in TZM-bl cells by Firefly luciferase based assay; assay type: functional, organism-based; details: Human immunodeficiency virus 1, NL4-3, TZM-bl; outline: as §2
[3] = system: Human immunodeficiency virus 1; assay: as §1, with “drug-resistant” for “DRV-resistant”, “HIV-1 harboring protease L10F/V11I/I13V/V32I/L33F/K43T/M46L/I54L/A71V/V82I/I84V/L89M/T91S/Q92R mutant” for “HIV-1”; assay type: functional, organism-based; details: Human immunodeficiency virus 1, TZM-bl; outline: as §2
[4] = system: Human immunodeficiency virus 1; assay: as §1, with “drug-resistant” for “DRV-resistant”, “HIV-1 harboring protease L10F/I13V/L33F/K45R/M46I/I47V/I50V/F53L/I54L/I66F/A71V/T74A/L76S/V82I mutant” for “HIV-1”; assay type: functional, organism-based; details: Human immunodeficiency virus 1, TZM-bl; outline: as §2
[5] = system: Human immunodeficiency virus 1; assay: Antiviral activity against drug-resistant HIV-1 harboring protease L10I/V11I/I13V/K14R/A22V/E35D/M36I/N37D/G48M/F53L/I54V/I62V/L63P/A71V/T74S/V82A/I84V/T91S/Q92K mutant infected in human TZM-bl cells using virus particles harvested from 24 hrs drug-treated human CEM cells infected with virus assessed as reduction in viral infection measured after 48 hrs in TZM-bl cells by Firefly luciferase based …; assay type: functional, organism-based; details: Human immunodeficiency virus 1, TZM-bl
[6] = system: Human immunodeficiency virus 1; assay: as §1, with “drug-resistant” for “DRV-resistant”, “HIV-1 harboring RT mutation/protease I13V/G16E/V32I/L33F/K45I/M46I/A71V/L76V/V82F/I84V mutant” for “HIV-1”; assay type: functional, organism-based; details: Human immunodeficiency virus 1, TZM-bl; outline: as §2
[7] = system: Human immunodeficiency virus 1; assay: Antiviral activity against wild-type HIV-1 NL4-3 infected in human TZM-bl cells using virus particles harvested from 18 hrs drug-treated HEK293T cells harboring viral transfection assessed as reduction in viral infection measured after 48 hrs in TZM-bl cells by luciferase based assay; assay type: functional, organism-based; details: Human immunodeficiency virus 1, NL4-3, TZM-bl
[8] = system: Human immunodeficiency virus 1; assay: as §1, with “drug-resistant” for “DRV-resistant”, “HIV-1 harboring protease L10F/I15V/M46I/I47V/I50V/F53L/A71V/V82I/I84V/L89T mutant” for “HIV-1”; assay type: functional, organism-based; details: Human immunodeficiency virus 1, TZM-bl; outline: as §2
[9] = (§3) Binding affinity to drug-resistant HIV-1 protease I13V/G16E/V32I/L33F/K45I/M46I/V82F/I84V/A71V/L76V mutant expressed in Escherichia coli TAP-106 cells assessed as inhibition constant using a EDANS/DABCYL FRET-peptide substrate preincubated for 1 hr followed by substrate addition measured after 1 hr by fluorogenic assay; design: species or system Human immunodeficiency virus 1
[10] = as §3, with “I13V/G16E/V32I/L33F/K45I/M46I/V82F/I84V” for “I13V/G16E/V32I/L33F/K45I/M46I/V82F/I84V/A71V/L76V”; design: species or system Human immunodeficiency virus 1
[11] = biological target: Protease (Human immunodeficiency virus 1, UniProt Q9YQ12, I84V); assay: Binding affinity to drug-resistant HIV-1 protease I84V mutant expressed in Escherichia coli TAP-106 cells assessed as inhibition constant using a EDANS/DABCYL FRET-peptide substrate preincubated for 1 hr followed by substrate addition measured after 1 hr by fluorogenic assay
[12] = as §3, with “I13V/G16E/V32I/L33F/K45I/M46I/V82F/I84V/A71V/L76V/I54L” for “I13V/G16E/V32I/L33F/K45I/M46I/V82F/I84V/A71V/L76V”; design: species or system Human immunodeficiency virus 1
[13] = system: HEK-293T; assay: (§4) Cytotoxicity against HEK293T cells incubated for 48 hrs by absorbance based assay; assay type: toxicity, cell-based; details: human, hek-293t, 48 h
[14] = system: TZM; assay: Cytotoxicity against human TZM-bl cells incubated for 48 hrs by absorbance based assay; assay type: toxicity, cell-based
[15] = in vitro; details: human
[16] = biological target: Protease (Human immunodeficiency virus 1, UniProt Q9YQ12, A71V/I50V); assay: Binding affinity to drug-resistant HIV-1 protease I50V/A71V mutant expressed in Escherichia coli TAP-106 cells assessed as inhibition constant using a EDANS/DABCYL FRET-peptide substrate preincubated for 1 hr followed by substrate addition measured after 1 hr by fluorogenic assay
[17] = as §4; assay type: toxicity, cell-based, HEK-293T; details: human, HEK293T cells
[18] = system: Human immunodeficiency virus 1; assay: as §1, with “drug-resistant” for “DRV-resistant”, “HIV-1 harboring Gag mutation/protease I13V/G16E/V32I/L33F/K45I/M46I/A71V/L76V/V82F/I84V mutant” for “HIV-1”; assay type: functional, organism-based; details: Human immunodeficiency virus 1, TZM-bl; outline: as §2

Sequence of Protease (Human immunodeficiency virus 1, UniProt Q9YQ12, A71V/I50V) (Q9YQ12 entry or part of it A71V/I50V): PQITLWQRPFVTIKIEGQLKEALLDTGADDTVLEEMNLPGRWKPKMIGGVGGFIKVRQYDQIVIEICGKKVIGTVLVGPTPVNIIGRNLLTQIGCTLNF
Sequence of Protease (Human immunodeficiency virus 1, UniProt Q9YQ12, I84V) (Q9YQ12 entry or part of it I84V): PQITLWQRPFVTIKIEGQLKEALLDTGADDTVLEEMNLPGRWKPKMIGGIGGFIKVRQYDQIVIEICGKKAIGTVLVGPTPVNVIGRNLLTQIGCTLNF

SMILES | EC50 [1] [nM] | EC50 [2] [nM] | EC50 [3] [nM] | EC50 [4] [nM] | EC50 [5] [nM] | EC50 [6] [nM] | EC50 [7] [nM] | EC50 [8] [nM] | Ki [9] [nM] | Ki [10] [nM] | Ki [11] [nM] | Ki [12] [nM] | CC50 [13] [nM] | CC50 [14] [nM] | selectivity ratio [15] | Ki [16] [nM] | CC50 at 48 h [17] [nM] | EC50 [18] [nM]
CC(C)CN(C[C@@H](O)[C@H](Cc1ccccc1)NC(=O)O[C@H]1CO[C@H]2OCC[C@H]21)S(=O)(=O)c1ccc(N)cc1 | > 100000 | 8 | 15800 | 12900 | 56 | 1460 | 7.73 | 1870 |  |  |  |  |  |  |  |  |  | 
CCOP(=O)(COc1ccc(C[C@H](NC(=O)O[C@H]2CO[C@H]3OCC[C@H]32)[C@H](O)CN(CC(C)C)S(=O)(=O)c2ccc3c(c2)OCO3)cc1)OCC |  |  |  |  |  |  | 5.67 |  | 4.5 | 2.2 | < 0.005 | 63.5 | 68000 | > 100000 | 12 | < 0.005 |  | 
CCOP(=O)(COc1ccc(C[C@H](NC(=O)O[C@H]2CO[C@H]3OCC[C@H]32)[C@H](O)CN(CC(CC)CC)S(=O)(=O)c2ccc3ncsc3c2)cc1)OCC |  |  |  |  |  |  | 10.7 |  | 0.24 | 0.25 | < 0.005 | 3.2 | 22000 | 43000 | 2.06 | < 0.005 |  | 
CCC(CC)CN(C[C@@H](O)[C@H](Cc1ccccc1)NC(=O)O[C@H]1CO[C@H]2OCC[C@H]21)S(=O)(=O)c1ccc2c(c1)OCO2 | 780 | 6 | 5770 | > 100000 |  |  |  | 6440 |  |  |  |  |  |  |  |  |  | 
CCOP(=O)(COc1ccc(C[C@H](NC(=O)O[C@H]2CO[C@H]3OCC[C@H]32)[C@H](O)CN(C[C@@H](C)CC)S(=O)(=O)c2ccc(OC)cc2)cc1)OCC |  |  |  |  |  |  | 9.56 |  | 3.7 | 0.78 | < 0.005 | 10.5 | 33000 | 78000 | 3.45 | < 0.005 |  | 
CCOP(=O)(COc1ccc(C[C@H](NC(=O)O[C@H]2CO[C@H]3OCC[C@H]32)[C@H](O)CN(CC(CC)CC)S(=O)(=O)c2ccc(CO)cc2)cc1)OCC |  |  |  |  |  |  | 17 |  | 32.1 | 2.2 | < 0.005 | 81.2 | 69000 | > 100000 | 4.06 | < 0.005 |  | 
CCOP(=O)(COc1ccc(C[C@H](NC(=O)O[C@H]2CO[C@H]3OCC[C@H]32)[C@H](O)CN(CC(CC)CC)S(=O)(=O)c2ccc3c(c2)OCO3)cc1)OCC |  | 3 |  |  | < 10 |  | 3.11 |  | 1.6 | 0.37 | < 0.005 | 6.9 | 21000 | > 100000 |  | < 0.005 |  | 
CCOP(=O)(COc1ccc(C[C@H](NC(=O)O[C@H]2CO[C@H]3OCC[C@H]32)[C@H](O)CN(C[C@@H](C)CC)S(=O)(=O)c2ccc3ncsc3c2)cc1)OCC |  |  |  |  |  |  | 9.93 |  | 1.2 | 1.8 | < 0.005 | 9.03 | 23000 | 53000 | 2.32 | < 0.005 |  | 
CCOP(=O)(COc1ccc(C[C@H](NC(=O)O[C@H]2CO[C@H]3OCC[C@H]32)[C@H](O)CN(C[C@@H](C)CC)S(=O)(=O)c2ccc(N)cc2)cc1)OCC |  |  |  |  |  |  | 22.9 |  | 146 | 13.3 | < 0.005 | 259 | 92000 | > 100000 | 4.02 | < 0.005 |  | 
CCOP(=O)(COc1ccc(C[C@H](NC(=O)O[C@H]2CO[C@H]3OCC[C@H]32)[C@H](O)CN(C[C@@H](C)CC)S(=O)(=O)c2ccc3c(c2)OCO3)cc1)OCC |  |  |  |  |  |  |  |  |  |  | < 0.005 |  | 31000 | > 100000 |  | < 0.005 |  | 
CCOP(=O)(COc1ccc(C[C@H](NC(=O)O[C@H]2CO[C@H]3OCC[C@H]32)[C@H](O)CN(CC(C)C)S(=O)(=O)c2ccc(OC)cc2)cc1)OCC |  |  |  |  |  |  | 11.8 |  | 2.1 | 0.56 | < 0.005 | 3.6 | 50000 | > 100000 | 4.24 | < 0.005 |  | 
CCOP(=O)(COc1ccc(C[C@H](NC(=O)O[C@H]2CO[C@H]3OCC[C@H]32)[C@H](O)CN(C[C@@H](C)CC)S(=O)(=O)c2ccc(CO)cc2)cc1)OCC |  |  |  |  |  |  | 27.3 |  | 52.9 | 4.98 | < 0.005 | 103 |  |  | > 3.66 | < 0.005 | > 100000 | 
CCOP(=O)(COc1ccc(C[C@H](NC(=O)O[C@H]2CO[C@H]3OCC[C@H]32)[C@H](O)CN(CC(CC)CC)S(=O)(=O)c2ccc(OC)cc2)cc1)OCC |  | 5 |  |  | < 10 | 85 | 5.15 |  | 1.26 | 0.77 | < 0.005 | 2.2 | 22000 | 59000 |  | < 0.005 |  | 38
CCOP(=O)(COc1ccc(C[C@H](NC(=O)O[C@H]2CO[C@H]3OCC[C@H]32)[C@H](O)CN(CC(CC)CC)S(=O)(=O)c2ccc(N)cc2)cc1)OCC |  |  |  |  |  |  | 16 |  | 51.6 | 4.71 | < 0.005 | 106 | 44000 | 96000 | 2.75 | < 0.005 |  | 
CCOP(=O)(COc1ccc(C[C@H](NC(=O)O[C@H]2CO[C@H]3OCC[C@H]32)[C@H](O)CN(CC(C)C)S(=O)(=O)c2ccc3ncsc3c2)cc1)OCC |  |  |  |  |  |  | 10.4 |  | 1.9 | 0.93 | < 0.005 | 15 | 45000 | > 100000 | 4.33 | < 0.005 |  | 
